16 molecules from ChEMBL document CHEMBL3593190, “Triterpenoids with Promoting Effects on the Differentiation of PC12 Cells from the Steamed Roots of Panax notoginseng” (J Nat Prod, 2015) can be followed below.

A value given as a limit tells only on which side of the number the result lay.

A short description of assay [1]: Cytotoxicity against human […] cells. The assay is classed as functional, cell-based.
Another assay deals with MCF7. Put plainly: Cytotoxicity against human MCF7 cells. The assay is classed as functional, cell-based.
For a further assay, the system named is HL-60. The experiment in a line: Cytotoxicity against human HL60 cells. In kind it is functional, cell-based.
The test system of the next assay is PC-12. Put plainly: Neurotrophic activity in rat PC12 cells assessed as stimulation of NGF-induced neurite outgrowth at 10 uM after 72 hrs by phase-contrast microscopic analysis relative to control. The assay is classed as functional. The method in brief:
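PC12 cells kept in F12 with 12.5% horse serum and 2.5% FBS at 37 °C, 5% CO2, then seeded at 5 × 10^4 cells/mL on poly-L-lysine. After 24 h, medium switched to 10 μM compound (DMSO, final 0.05%) plus 5 ng/mL NGF; controls: no NGF, 5 ng/mL or 50 ng/mL NGF. After 72 h, phase-contrast scoring: neurite ≥ soma diameter; % neurite-bearing cells, ≥100 cells/view, 5 views/well.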

The next assay has as its system A549. The experiment in a line: Cytotoxicity against human A549 cells. In kind it is functional, cell-based.
A further assay relates to SW480. Put plainly: Cytotoxicity against human SW480 cells. The assay is classed as functional, cell-based.
The next assay has as its system Human alphaherpesvirus 2. Put plainly: Antiviral activity against HSV2. In kind it is functional, organism-based.
Another assay relates to Human alphaherpesvirus 1. The experiment in a line: Antiviral activity against HSV1. In kind it is functional, organism-based.

On to `C/C(=C\C[C@H](O)C(C)(C)O)[C@H]1CC[C@]2(C)[C@@H]1[C@H](O)C[C@@H]1[C@@]3(C)CC[C@H](O)C(C)(C)[C@@H]3[C@@H](O[C@@H]3O[C@H](CO)[C@@H](O)[C@H](O)[C@H]3O)C[C@]12C`, for which the IC50 (in assay [1]; in the assay on MCF7; in the assay with HL-60; with A549; in the assay with SW480) was more than 10 µM in each case. The Activity with PC-12 is reported as 9.3%.

Consider `CC(C)=CCC[C@](C)(O)[C@H]1CC[C@]2(C)[C@@H]1[C@H](O)C[C@@H]1[C@@]3(C)CC[C@H](O[C@@H]4O[C@H](CO)[C@@H](O)[C@H](O)[C@H]4O[C@@H]4O[C@H](CO)[C@@H](O)[C@H](O)[C@H]4O[C@@H]4OC[C@@H](O)[C@H](O)[C@H]4O)C(C)(C)[C@@H]3CC[C@]12C`, for which the EC50 in the assay on Human alphaherpesvirus 2 turned out to be 19.4 µM; in the assay on Human alphaherpesvirus 1, 16.5 µM.

On to `CO[C@@H](/C=C(\C)[C@H]1CC[C@]2(C)[C@@H]1[C@H](O)C[C@@H]1[C@@]3(C)CC[C@H](O)C(C)(C)[C@@H]3[C@@H](O[C@@H]3O[C@H](CO)[C@@H](O)[C@H](O)[C@H]3O)C[C@]12C)[C@@H]1OC1(C)C`, for which the IC50 (in assay [1]; with MCF7; with HL-60; in the assay with A549; with SW480) was more than 10 µM in each case. For the same molecule, the Activity in the assay on PC-12 was 11.6%.

With `CC(=O)OC[C@H]1O[C@@H](O[C@H]2[C@H](O[C@H]3CC[C@]4(C)[C@H]5C[C@@H](O)[C@@H]6[C@@H]([C@](C)(O)CCC=C(C)C)CC[C@@]6(C)[C@]5(C)CC[C@H]4C3(C)C)O[C@H](CO)[C@@H](O)[C@@H]2O)[C@H](O)[C@@H](O)[C@@H]1O`, the IC50 (in assay [1]; in the assay with MCF7; in the assay on HL-60; in the assay on A549; with SW480) was more than 10 µM in each case. Besides, in the assay with PC-12, the Activity is recorded as 13.4%.

With `C=C(CCCC(C)(C)O)[C@H]1CC[C@]2(C)[C@@H]1[C@H](O)C[C@@H]1[C@@]3(C)CC[C@H](O)C(C)(C)[C@@H]3[C@@H](O[C@@H]3O[C@H](CO)[C@@H](O)[C@H](O)[C@H]3O)C[C@]12C`, the IC50 (in assay [1]; in the assay with MCF7; in the assay on HL-60; with A549; in the assay with SW480) was more than 10 µM each time. Moreover, in the assay on PC-12, the Activity was 8.3%.

Turning to `C/C(=C\[C@@H](O)[C@H](O)C(C)(C)O)[C@H]1CC[C@]2(C)[C@@H]1[C@H](O)C[C@@H]1[C@@]3(C)CC[C@H](O)C(C)(C)[C@@H]3[C@@H](O[C@@H]3O[C@H](CO)[C@@H](O)[C@H](O)[C@H]3O)C[C@]12C`, the IC50 (in assay [1]; in the assay on MCF7; in the assay with HL-60; in the assay on A549; in the assay on SW480) was more than 10 µM throughout. The Activity in the assay on PC-12 was 9.9%.

For the molecule `CC(C)(O)CCC[C@@](C)(O)[C@H]1CC[C@]2(C)[C@@H]1[C@H](O)C[C@@H]1[C@@]3(C)CC[C@H](O)C(C)(C)[C@@H]3[C@@H](O[C@@H]3O[C@H](CO)[C@@H](O)[C@H](O)[C@H]3O)C[C@]12C`, the IC50 (in assay [1]; with MCF7; with HL-60; with A549; in the assay on SW480) was more than 10 µM each time. For the same molecule, the Activity with PC-12 was found to be 8.6%.

Take `C/C(=C/[C@@H](O)[C@H](O)C(C)(C)O)[C@H]1CC[C@]2(C)[C@@H]1[C@H](O)C[C@@H]1[C@@]3(C)CC[C@H](O)C(C)(C)[C@@H]3[C@@H](O[C@@H]3O[C@H](CO)[C@@H](O)[C@H](O)[C@H]3O)C[C@]12C`: the IC50 (in assay [1]; with MCF7; in the assay with HL-60; with A549; in the assay with SW480) was more than 10 µM throughout. In the assay on PC-12, the Activity is on record as 10.9%.

As for `CC(C)=CCC[C@@](C)(O)[C@H]1CC[C@]2(C)[C@@H]1[C@H](O)C[C@@H]1[C@@]3(C)CC[C@H](O[C@@H]4O[C@H](CO)[C@@H](O)[C@H](O)[C@H]4O[C@@H]4O[C@H](CO)[C@@H](O)[C@H](O)[C@H]4O)C(C)(C)[C@@H]3CC[C@]12C`, the IC50 (in assay [1]; in the assay with MCF7; in the assay on HL-60; in the assay on A549; in the assay on SW480) was more than 10 µM in each case. In addition, the Activity with PC-12 is 9.5%.

As to `CC(C)(O)[C@H](O)/C=C/[C@](C)(O)[C@H]1CC[C@]2(C)[C@@H]1[C@H](O)C[C@@H]1[C@@]3(C)CC[C@H](O[C@@H]4O[C@H](CO)[C@@H](O)[C@@H](O)[C@H]4O[C@@H]4O[C@H](CO)[C@@H](O)[C@H](O)[C@H]4O)C(C)(C)[C@@H]3CC[C@]12C`, the IC50 (in assay [1]; with MCF7; in the assay with HL-60; in the assay with A549; with SW480) was more than 10 µM in each case. In addition, the Activity with PC-12 came out at 10.8%.

Turning to `C=C(CCC=C(C)C)[C@H]1CC[C@]2(C)[C@@H]1[C@H](O)C[C@@H]1[C@@]3(C)CC[C@H](O[C@@H]4O[C@H](CO)[C@@H](O)[C@H](O)[C@H]4O)C(C)(C)[C@@H]3CC[C@]12C`, the IC50 (in assay [1]; in the assay on MCF7; in the assay with HL-60; in the assay on A549; in the assay on SW480) was more than 10 µM throughout. In addition, the Activity in the assay on PC-12 was found to be 8.9%.

With `CO[C@@H](/C=C(\C)[C@H]1CC[C@]2(C)[C@@H]1[C@H](O)C[C@@H]1[C@@]3(C)CC[C@H](O[C@@H]4O[C@H](CO)[C@@H](O)[C@H](O)[C@H]4O[C@@H]4O[C@H](CO)[C@@H](O)[C@H](O)[C@H]4O)C(C)(C)[C@@H]3CC[C@]12C)[C@@H]1OC1(C)C`, the concentration for half-maximal inhibition (IC50) (in assay [1]; with MCF7; in the assay with HL-60; in the assay on A549; with SW480) was more than 10 µM throughout. Also, the Activity in the assay with PC-12 was 11.4%.

As for `C/C(=C/[C@H](O)[C@@H](O)C(C)(C)O)[C@H]1CC[C@]2(C)[C@@H]1[C@H](O)C[C@@H]1[C@@]3(C)CC[C@H](O)C(C)(C)[C@@H]3[C@@H](O[C@@H]3O[C@H](CO)[C@@H](O)[C@H](O)[C@H]3O)C[C@]12C`, the concentration for half-maximal inhibition (IC50) (in assay [1]; in the assay with MCF7; in the assay with HL-60; with A549; with SW480) was more than 10 µM each time. Besides, in the assay on PC-12, the Activity came to 11.4%.

Turning to `CC(=O)OC[C@H]1O[C@@H](O[C@H]2[C@H](O[C@H]3CC[C@]4(C)[C@H]5C[C@@H](O)[C@@H]6[C@@H]([C@@](C)(O)CCC=C(C)C)CC[C@@]6(C)[C@]5(C)CC[C@H]4C3(C)C)O[C@H](CO)[C@@H](O)[C@@H]2O)[C@H](O)[C@@H](O)[C@@H]1O`, the IC50 (in assay [1]; with MCF7; in the assay with HL-60; with A549; in the assay with SW480) was more than 10 µM in each case. The Activity in the assay with PC-12 turned out to be 9.3%.

Consider `CC(C)(O)[C@@H](O)/C=C/[C@](C)(O)[C@H]1CC[C@]2(C)[C@@H]1[C@H](O)C[C@@H]1[C@@]3(C)CC[C@H](O[C@@H]4O[C@H](CO)[C@@H](O)[C@H](O)[C@H]4O[C@@H]4O[C@H](CO)[C@@H](O)[C@H](O)[C@H]4O)C(C)(C)[C@@H]3CC[C@]12C`, for which the IC50 (in assay [1]; in the assay on MCF7; with HL-60; with A549; in the assay with SW480) was more than 10 µM throughout. In the assay on PC-12, the Activity amounted to 8.2%.

As to `CC(C)=CCC[C@@](C)(O)[C@H]1CC[C@]2(C)[C@@H]1[C@H](O)C[C@@H]1[C@@]3(C)CC[C@H](O)C(C)(C)[C@@H]3[C@@H](O[C@@H]3O[C@H](CO)[C@@H](O)[C@H](O)[C@H]3O)C[C@]12C`, the IC50 (in assay [1]; in the assay on MCF7; in the assay with HL-60; with A549; with SW480) was more than 10 µM each time. For the same molecule, the Activity in the assay on PC-12 was determined as 8.5%.

Usually IC50 stands for the concentration that inhibits the measured activity by half. Low values mean greater potency in that assay, high ones weaker potency in that assay. The EC50 is the concentration giving half of the maximal effect. Lower therefore signals an effect from little substance.
